Experimental data taken from ChEMBL document CHEMBL1122513, “Synthesis and antiviral activity of carbocyclic analogues of 2'-deoxyribofuranosides of 2-amino-6-substituted-purines and of 2-amino-6-substituted-8-azapurines” (J Med Chem, 1984).
Values after ≈ are worked out from the molar mass of the structure shown. Values joined by “and” are separate entries in the source; they are usually repeats but may differ in a detail not shown here. Equal entries are not always repeated.

Key:
Vaccinia virus = assay: In vitro for antiviral activity in secondary cultures of rabbit kidney cells infected with vaccinia virus; assay type: functional, Orthopoxvirus vaccinia
Human alphaherpesvirus 1 [1] = assay: In vitro antiviral activity in secondary cultures of rabbit kidney cells infected with HSV type 1 strain HF; assay type: functional
L1210 [2] = assay: Antineoplastic activity of compound in mice inoculated with 10e 5 L1210 leukemia cells was measured as weight change after ip administration of 100 […]; assay type: functional, Mus musculus
Outline: (§1)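 Mice received 10⁵ L1210 leukemia cells ip on day 0, then compound ip as a solution or suspension q.d. days 1-9, following NCI protocols. Weight-change difference is the mean weight change of treated mice minus that of untreated leukemic controls, both measured on day 5.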

Mus musculus [3] = assay: Antineoplastic activity of compound in mice inoculated with 10e 5 L1210 leukemia cells was measured as T/C after ip administration of 100 […]; assay type: functional
Outline: (§2)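 L1210 leukemia, 10⁵ cells inoculated intraperitoneally into mice on day 0, following NCI protocols. Compound given intraperitoneally as a solution or suspension once daily on days 1-9. T/C % compares lifespan of treated mice with untreated leukemic control mice.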

Human alphaherpesvirus 1 [4] = assay: In vitro antiviral activity in secondary cultures of rabbit kidney cells infected with HSV type 1 strain 377; assay type: functional
Outline: (§3)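 Scored as a virus rating (VR) from inhibition of CPE caused by HSV-1 strain 377 or HSV-2 strain MS in secondary rabbit kidney cultures or Vero cells. VR ≥1.0 means definite activity, 0.5-0.9 marginal to moderate, and <0.5 usually none. Ranges are pooled from several tests.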

[5] = Compound was evaluated for cytotoxicity to KB cells (derived from human epidermoid carcinoma); assay type: cell-based; details: read-out: ED50 (the source's name)
Outline: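 KB cells grown in culture and tested under the National Cancer Institute cytotoxicity protocol. The value is reported as ED50 in mcg/mL.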

Human alphaherpesvirus 2 [6] = assay: Concentration required to inhibit HSV type 2 strain MS induced cytopathogenic affects by 50%; assay type: functional
Outline: (§4)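 Inhibition of cytopathogenic effect caused by HSV-1 strain 377 or HSV-2 strain MS, replicating in secondary rabbit kidney cell cultures or in Vero cells. MIC₅₀ is the concentration giving 50% inhibition of virus-induced CPE. Ranges are pooled from several tests in either host cell type.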

Human alphaherpesvirus 1 [7] = assay: Concentration required to inhibit HSV type 1 strain 377 induced cytopathogenic affects by 50%; assay type: functional; outline: as §4
Human alphaherpesvirus 2 [8] = assay: In vitro antiviral activity in secondary cultures of rabbit kidney cells infected with HSV type 2 strain MS; assay type: functional; outline: as §3
L1210 [9] = assay: Antineoplastic activity of compound in mice inoculated with 10e 5 L1210 leukemia cells was measured as weight change after ip administration of 25 […]; assay type: functional, Mus musculus; outline: as §1
Mus musculus [10] = assay: Antineoplastic activity of compound in mice inoculated with 10e 5 L1210 leukemia cells was measured as T/C after ip administration of 50 […]; assay type: functional; outline: as §2
Mus musculus [11] = assay: Antineoplastic activity of compound in mice inoculated with 10e 5 L1210 leukemia cells was measured as T/C after ip administration of 200 […]; assay type: functional; outline: as §2
L1210 [12] = assay: Antineoplastic activity of compound in mice inoculated with 10e 5 L1210 leukemia cells was measured as weight change after ip administration of 200 […]; assay type: functional, Mus musculus; outline: as §1
Mus musculus [13] = assay: Antineoplastic activity of compound in mice inoculated with 10e 5 L1210 leukemia cells was measured as T/C after ip administration of 25 […]; assay type: functional; outline: as §2
L1210 [14] = assay: Antineoplastic activity of compound in mice inoculated with 10e 5 L1210 leukemia cells was measured as weight change after ip administration of 50 […]; assay type: functional, Mus musculus; outline: as §1
Mus musculus [15] = assay: Antineoplastic activity of compound in mice inoculated with 10e 5 L1210 leukemia cells was measured as T/C after ip administration of 100 mg/kg; assay type: functional; details: route intraperitoneal; outline: as §2
Mus musculus [16] = assay: Antineoplastic activity of compound in mice inoculated with 10e 5 L1210 leukemia cells was measured as T/C after ip administration of 200 mg/kg; assay type: functional; details: route intraperitoneal; outline: as §2
L1210 [17] = assay: Antineoplastic activity of compound in mice inoculated with 10e 5 L1210 leukemia cells was measured as weight change after ip administration of 200 mg/kg; assay type: functional, Mus musculus; details: route intraperitoneal; outline: as §1
L1210 [18] = assay: Antineoplastic activity of compound in mice inoculated with 10e 5 L1210 leukemia cells was measured as weight change after ip administration of 100 mg/kg; assay type: functional, Mus musculus; details: route intraperitoneal; outline: as §1
Human alphaherpesvirus 1 [19] = assay: In vitro antiviral activity in secondary cultures of rabbit kidney cells against HSV type 1 strain 377; assay type: functional; outline: as §3
L1210 [20] = assay: Antineoplastic activity of compound in mice inoculated with 10e 5 L1210 leukemia cells was measured as weight change after ip administration of 50 mg/kg; assay type: functional, Mus musculus; details: route intraperitoneal; outline: as §1
Mus musculus [21] = assay: Antineoplastic activity of compound in mice inoculated with 10e 5 L1210 leukemia cells was measured as T/C after ip administration of 50 mg/kg; assay type: functional; details: route intraperitoneal; outline: as §2
Human alphaherpesvirus 1 [22] = assay: Concentration required to inhibit HSV type 1 strain HF induced cytopathogenic affects by 50%; assay type: functional
Human alphaherpesvirus 1 [23] = assay: Concentration required to inhibit HSV type 1 strain 377 induced cytopathogenic affects by 50%; 6.4-9.8; assay type: functional; outline: as §4
Human alphaherpesvirus 1 [24] = assay: In vitro antiviral activity in secondary cultures of rabbit kidney cells against HSV type 1 strain 377; 2.5-3.1; assay type: functional; outline: as §3
Human alphaherpesvirus 2 [25] = assay: Concentration required to inhibit HSV type 2 strain MS induced cytopathogenic affects by 50%; 6.4-30; assay type: functional; outline: as §4
Human alphaherpesvirus 2 [26] = assay: In vitro antiviral activity in secondary cultures of rabbit kidney cells against HSV type 2 strain MS; 1.6-2.3; assay type: functional; outline: as §3
[27] = Human alphaherpesvirus 1, read-out: MIC50

Row | SMILES | Weight change (L1210 [2]) | T/C (Mus musculus [3]) | Virus rating (Human alphaherpesvirus 1 [4]) | CC50 [5] | MIC50 (Human alphaherpesvirus 2 [6]) | MIC50 (Human alphaherpesvirus 1 [7]; [27]) | Virus rating (Human alphaherpesvirus 2 [8]) | other results
1 | Nc1ncnc2c1ncn2[C@@H]1C[C@H](CO)[C@@H](O)[C@@H]1O |  |  |  |  |  |  |  | Virus rating (Vaccinia virus): 1.5 and 1.7; Virus rating (Human alphaherpesvirus 1 [1]): 2.2 and 3.5
2 | Nc1nc(O)c2ncn([C@@H]3C[C@H](CO)[C@@H](O)C3)c2n1 | -3.7 g | 96% | >=4.6 | 95 µg/mL (≈ 358 µM) | 0.8 µg/mL (≈ 3.02 µM) | < 0.3 µg/mL | 3.7 | 
3 | Nc1nc(Cl)c2nnn(C3CC(O)C(CO)C3)c2n1 (stereo unspecified) | -3.4 g | 100% | 5 and 4.5 | 10 µg/mL (≈ 35.1 µM) | 23 µg/mL (≈ 80.8 µM) | < 1 µg/mL | 1.9 | Weight change (L1210 [9]): -1 g; T/C (Mus musculus [10]): 105%; T/C (Mus musculus [11]): 78%; Weight change (L1210 [12]): -4.4 g; T/C (Mus musculus [13]): 118%; Weight change (L1210 [14]): -1.5 g; MIC50 (Human alphaherpesvirus 1 [7]): 1.6 µg/mL (≈ 5.62 µM)
4 | Nc1nc(N)c2nnn(C3CC(O)C(CO)C3)c2n1 (stereo unspecified) |  |  | 4 and 4.4 | > 100 µg/mL | 10 µg/mL (≈ 37.7 µM) | < 3.2 µg/mL | 2.3 | T/C (Mus musculus [15]): 96%; T/C (Mus musculus [16]): 92%; Weight change (L1210 [17]): -1.1 g; Weight change (L1210 [18]): -0.7 g; MIC50 (Human alphaherpesvirus 1 [7]): 2 µg/mL (≈ 7.54 µM)
5 | Nc1nc(N)c2ncn(C3CC(O)C(CO)C3)c2n1 (stereo unspecified) |  |  | 4.5 | > 100 µg/mL | 2.4 µg/mL (≈ 9.08 µM) | 0.6 µg/mL (≈ 2.27 µM) | 2.9 | Virus rating (Human alphaherpesvirus 1 [19]): 4.7; Weight change (L1210 [20]): -2.8 g; T/C (Mus musculus [16]): 79%; Weight change (L1210 [17]): -5.5 g; T/C (Mus musculus [21]): 104%; MIC50 (Human alphaherpesvirus 1 [7]): 0.3 µg/mL (≈ 1.14 µM)
6 | Nc1nc(S)c2ncn(C3CC(O)C(CO)C3)c2n1 (stereo unspecified) | -0.2 g | 91% | 4.9 | > 100 µg/mL | 32 µg/mL (≈ 114 µM) | < 3.2 µg/mL | 1.7 | T/C (Mus musculus [11]): 108%; Weight change (L1210 [12]): 0.5 g
7 | Cc1cn(C2CC(CO)C(O)C2O)c(=O)[nH]c1=O (stereo unspecified) |  |  | 5.4 |  | 7 µg/mL (≈ 27.3 µM) | 0.8 µg/mL (≈ 3.12 µM) | 3.2 | 
8 | Nc1nc(Cl)c2ncn(C3CC(O)C(CO)C3)c2n1 (stereo unspecified) | -1 g | 106% | 1.9 | 62 µg/mL (≈ 219 µM) | 37 µg/mL (≈ 130 µM) | 8.1 µg/mL (≈ 28.5 µM) | 2 | T/C (Mus musculus [11]): 106%; Weight change (L1210 [12]): -2.2 g
9 | OCC1CC(n2nnc3c(O)ncnc32)C(O)C1O (stereo unspecified) |  |  |  |  |  |  |  | Virus rating (Vaccinia virus): 1.2; MIC50 (Human alphaherpesvirus 1 [22]; [27]): 298 µg/mL (≈ 1120 µM); Virus rating (Human alphaherpesvirus 1 [1]): 1.5
10 | Nc1nc(O)c2nnn(C3CC(O)C(CO)C3)c2n1 (stereo unspecified) | -2.4 g | 100% | 4.2 | > 100 µg/mL | 6.9 µg/mL (≈ 25.9 µM) | 0.6 µg/mL (≈ 2.25 µM) | 2.1 | T/C (Mus musculus [11]): 104%; Weight change (L1210 [12]): -3.2 g
11 | OCC1CC(n2cnc3c(O)ncnc32)C(O)C1O (stereo unspecified) |  |  |  |  |  |  |  | Virus rating (Vaccinia virus): 1.9; MIC50 (Human alphaherpesvirus 1 [22]; [27]): 97 µg/mL (≈ 364 µM); Virus rating (Human alphaherpesvirus 1 [1]): 2.1
12 | Nc1ccn([C@@H]2C[C@H](CO)[C@@H](O)[C@H]2O)c(=O)n1 (stereo in doubt; form 1) |  |  |  |  |  |  |  | MIC50 (Human alphaherpesvirus 1 [22]): 93 µg/mL and <32 µg/mL
13 | Nc1ccn([C@@H]2C[C@H](CO)[C@@H](O)[C@H]2O)c(=O)n1 (stereo in doubt; form 2) |  |  |  |  | 2.4 µg/mL (≈ 9.95 µM) |  | 3.2 | Virus rating (Vaccinia virus): 0.9; MIC50 (Human alphaherpesvirus 1 [22]): 68 µg/mL (≈ 282 µM); Virus rating (Human alphaherpesvirus 1 [1]): 0.8
14 | Nc1ncnc2c1ncn2[C@@H]1O[C@H](CO)[C@@H](O)[C@@H]1O [VIDARABINE] |  |  |  |  |  |  |  | MIC50 (Human alphaherpesvirus 1 [23]): 6.4 µg/mL (≈ 23.9 µM); Virus rating (Human alphaherpesvirus 1 [24]): 2.5; MIC50 (Human alphaherpesvirus 2 [25]): 6.4 µg/mL (≈ 23.9 µM); Virus rating (Human alphaherpesvirus 2 [26]): 1.6
